The subject of data set [1] is Calf thymus DNA. The data set is described as follows: Binding affinity to calf thymus DNA assessed as ratio of final absorbance area to absorbance of compound at 100 uM after 24 hrs by UV spectrophotometer analysis. The class given is nucleic-acid assay. The settings on record: Bos taurus. In outline: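 Calf thymus DNA in 10 mM Tris-HCl, pH 7.4. Compound stock 10^-4 M (≤5% solvent), diluted with water to 2 × 10^-5 M, then mixed 1:1 with DNA solution. Rotated 24 h; UV spectra taken at 20 °C in a 1-cm cell. Areas of a 20 nm band at λmax at 0 and 24 h; reported as a24/a0.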

A short description of data set [2]: Cytotoxicity against chinese hamster V79 cells assessed as survival fraction under normoxic condition at 20 uM after 7 days by crystal violet staining relative to control. In kind it is cell-based, Cricetulus griseus. To be noted: read-out: Activity. In outline: (§1)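 Exponential-phase V79 cells trypsinized into gassed suspension culture (2 × 10^4 cells/mL, EMEM, 10% FBS, 10 mM HEPES). Compound added 30 min after gassing began, in duplicate flasks, with a DMSO control; exposure 2 h. Cells then plated for colony formation at 37 °C, 5% CO2, for 7 days and stained with crystal violet. Colonies >64 cells counted; survival = PEtreated/PEcontrol × 100; means of two experiments.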

The test system of data set [3] is V79. The data set is described as follows: Cytotoxicity against chinese hamster V79 cells assessed as survival fraction under hypoxic condition at 20 uM after 7 days by crystal violet staining relative to control. The class given is functional, Cricetulus griseus. A digest of the protocol:
(§2)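 V79 Chinese hamster lung fibroblasts grown in EMEM with 10% FBS, then set up as suspension cultures (2 × 10^4 cells/mL, EMEM, 10% FBS, 10 mM HEPES) under simulated hypoxic gassing. Compound in DMSO added 30 min after gassing began, duplicate flasks per dose, 2 h exposure. Cells then plated and grown 7 days at 37 °C, stained with crystal violet, and colonies >64 cells counted. Survival = PEtreated/PEcontrol × 100.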

Data set [4] deals with Calf thymus DNA. The data set can be described thus: Binding affinity to calf thymus DNA assessed as fluorescence quenching at 20 uM after 24 hrs by fluorescence spectroscopy analysis. To be noted: Bos taurus. In kind it is nucleic-acid assay. The arrangement: unit not given here.
Data set [5] has as its system V79. The data set is described as follows: Cytotoxicity against chinese hamster V79 cells assessed as survival fraction under hypoxic condition at 10 uM after 7 days by crystal violet staining relative to control. The class given is functional, Cricetulus griseus. A digest of the protocol: as §2
Data set [6] is described as follows: Cytotoxicity against chinese hamster V79 cells assessed as survival fraction under normoxic condition at 10 uM after 7 days by crystal violet staining relative to control. In kind it is cell-based, Cricetulus griseus. The settings on record: read-out: Activity. In outline:
as §1

Data set [7] concerns V79. The data set can be described thus: Cytotoxicity against chinese hamster V79 cells assessed as concentration required to kill 99% cells under hypoxic condition after 7 days by crystal violet staining relative to control. In kind it is functional, Cricetulus griseus. A digest of the protocol:
as §2

Data set [8] relates to V79. The data set can be described thus: Hypoxic cytotoxicity ratio, concentration required to kill 99% chinese hamster V79 cells under normoxic condition to hypoxic condition. In kind it is functional, Cricetulus griseus. In outline:
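Clonogenic V79 suspension-culture assay run under both air and hypoxic gassing. Cells exposed 2 h in duplicate flasks per dose, then colonies counted after 7 days with crystal violet. Dose–response curves give the dose producing 1% of control survival in each condition. Ratio = air dose divided by hypoxic dose.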

As to `COc1cc(NS(C)(=O)=O)ccc1Nc1c2ccccc2nc2ccccc12`, the Ratio in the data set with Calf thymus DNA [1] worked out at 0.3.

For the compound `Cc1cc2c(cc1F)[n+]([O-])c1ccc(O)cc1[n+]2[O-]`, the viability at 168 h, 20 µM in data set [2] is 100%. For the same compound, in the data set on V79 [3], the Activity worked out at 95%. Also, in the data set with Calf thymus DNA [1], the Ratio was 0.83.

On to `Cc1ccc2nc3ccc(N)cc3nc2c1`, for which the Kq with Calf thymus DNA [4] amounted to 6.1. In data set [2], the viability at 168 h, 20 µM was determined as 98%. For the same compound, in the data set with V79 [3], the Activity stood at 100%. In the data set with Calf thymus DNA [1], the Ratio is 0.85.

With `Cc1ccc2c(c1)nc1cc(N)ccc1[n+]2[O-]`, the Kq in the data set on Calf thymus DNA [4] is 5.3. Further, the viability at 168 h, 20 µM in data set [2] came out at 100%. Also, in the data set with V79 [3], the Activity is recorded as 100%. The Ratio with Calf thymus DNA [1] stood at 0.92.

On to `[O-][n+]1c2ccc(Br)cc2[n+]([O-])c2cc(OCc3ccccc3)ccc21`, for which the viability at 168 h, 20 µM in data set [2] was determined as 86%. Further, the Activity in the data set with V79 [3] is 90%. Also, in the data set on Calf thymus DNA [1], the Ratio was 0.88.

Turning to `Cc1ccc2c(c1)[n+]([O-])c1cc(O)c3ncccc3c1[n+]2[O-]`, in data set [2], the viability at 168 h, 20 µM turned out to be 49%. Besides, the Activity in the data set on V79 [3] stood at 46%.

As to `Nc1ccc2c(c1)nc1cc(Br)ccc1[n+]2[O-]`, the Kq with Calf thymus DNA [4] worked out at 4.2. Also, the viability at 168 h, 20 µM in data set [2] was found to be 0%. Moreover, the Activity in the data set on V79 [3] was determined as 0%. The Ratio in the data set with Calf thymus DNA [1] is 0.92.

In the case of `Nc1ccc2c(c1)[n+]([O-])c1cc(F)ccc1[n+]2[O-]`, the Kq in the data set with Calf thymus DNA [4] came out at 7.8. Besides, the viability at 168 h, 20 µM in data set [2] was 0%. For the same compound, the Activity amounted to 0% with V79 [5], 0% in the data set with V79 [3] and 2.5 µM in the data set on V79 [7]. For the same compound, the viability at 168 h, 10 µM in data set [6] is 30%. The values for the Ratio with Calf thymus DNA [1] and with V79 [8] were 0.88 and 6.8, respectively.

In the case of `Cc1cc2c(cc1F)[n+]([O-])c1ccc(N)cc1[n+]2[O-]`, the viability at 168 h, 20 µM in data set [2] came out at 88%. Moreover, the Activity in the data set on V79 [3] was 15%. Further, in the data set with Calf thymus DNA [1], the Ratio was 0.85.

In the case of `Nc1ccc2nc3ccc(Br)cc3nc2c1`, the Kq in the data set with Calf thymus DNA [4] was found to be 7.3. Besides, the viability at 168 h, 20 µM in data set [2] is 0%. Moreover, in the data set on V79 [3], the Activity is listed as 0%. Also, the Ratio with Calf thymus DNA [1] was 0.9.

Regarding `CN1CCN(c2ccc3[nH]c(-c4ccc5[nH]c(-c6ccc(O)cc6)nc5c4)nc3c2)CC1`, the Ratio in the data set with Calf thymus DNA [1] was 0.57.

On to `O=C(CCl)Oc1ccc2c(c1)[n+]([O-])c1cc(Br)ccc1[n+]2[O-]`, for which, in data set [2], the viability at 168 h, 20 µM was 84%. The Activity with V79 [3] worked out at 62%.

As to `O=C1c2c(O)ccc(O)c2C(=O)c2c(NCCNCCO)ccc(NCCNCCO)c21`, the Ratio in the data set on Calf thymus DNA [1] is 0.

For `Nc1ccc2c(c1)[n+]([O-])c1cc(Cl)c(Cl)cc1[n+]2[O-]`, in data set [2], the viability at 168 h, 20 µM turned out to be 2%. Moreover, the Activity with V79 [5] stood at 18%; in the data set on V79 [3], 0%; in the data set with V79 [7], 10 µM. Also, the viability at 168 h, 10 µM in data set [6] is 3%. Moreover, the Ratio with Calf thymus DNA [1] came to 0.98; in the data set on V79 [8], 0.9.

With `[O-][n+]1c2ccc(O)cc2[n+]([O-])c2cc(Cl)c(Cl)cc21`, in data set [2], the viability at 168 h, 20 µM is 1%. The Activity in the data set with V79 [5] was found to be 8%; in the data set on V79 [3] it was 0%. Moreover, the viability at 168 h, 10 µM in data set [6] is 0%. For the same compound, the Ratio in the data set on Calf thymus DNA [1] came out at 0.96.

On to `CC[n+]1c(-c2ccccc2)c2cc(N)ccc2c2ccc(N)cc21`, for which, in the data set on Calf thymus DNA [1], the Ratio came to 0.5.
